{"source": "ChEMBL document CHEMBL4689842", "about": "“EUbOPEN Chemogenomics Library wave 1” (2021)", "key": {"Fibroblast [1]": {"system": "Fibroblast", "assay": "Incucyte cell viability with human fibroblast; further: filed as whole numbers so only -1 and 0 and 1 occur", "format": "toxicity, cell-based", "settings": "10 µM, compound concentration 10 uM"}, "Fibroblast [2]": {"system": "Fibroblast", "assay": "Multiplex assay against human fibroblast", "format": "toxicity, cell-based", "outline": "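Per cents of healthy-nucleus cells form the tubulin, mitochondrial-mass and membrane-permeability phenotype values. Live cells were stained at seeding with Hoechst33342, BioTracker Green Microtubule Cytoskeleton Dye, MitoTracker Red and Annexin V Alexa Fluor 680. After compound addition they were imaged on a CQ1 microscope at 37°C and 5% CO2, and CellPathfinder machine-learning gating split them into Hoechst high-intensity objects or normal cells, normal cells into healthy, pyknosed or fragmented nuclei, and pyknosed cells into mitotic or apoptotic.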"}, "[3]": {"settings": "12 h, 1 µM, compound concentration 1 uM, replicate 1"}, "[4]": {"settings": "12 h, 1 µM, compound concentration 1 uM, replicate 2"}, "[5]": {"settings": "12 h, 10 µM, compound concentration 10 uM, replicate 1"}, "[6]": {"settings": "12 h, 10 µM, compound concentration 10 uM, replicate 2"}, "[7]": {"settings": "24 h, 1 µM, compound concentration 1 uM, replicate 1"}, "[8]": {"settings": "24 h, 1 µM, compound concentration 1 uM, replicate 2"}}, "data": [{"smiles": "Oc1cccc(-c2nc(N3CCOCC3)c3oc4ncccc4c3n2)c1", "note": "[PI-103]", "values": [{"measurement": "Growth Rate", "setting": "Fibroblast [1]; 0 h, replicate number 2, timepoint 0 hours", "result": 0}, {"measurement": "Growth Rate", "setting": "Fibroblast [1]; 6 h, replicate number 1, timepoint 6 hours", "result": 0}, {"measurement": "Growth Rate", "setting": "Fibroblast [1]; 12 h, replicate number 1, timepoint 12 hours", "result": 0}, {"measurement": "Growth Rate", "setting": "Fibroblast [1]; 18 h, replicate number 1, timepoint 18 hours", "result": 0}, {"measurement": "Growth Rate", "setting": "Fibroblast [1]; 24 h, replicate number 1, timepoint 24 hours", "result": 0}, {"measurement": "Population Apoptotic (%)", "setting": "Fibroblast [2]; [3]", "result": 64, "unit": "%"}, {"measurement": "Population Fragmented Nuclei (%)", "setting": "Fibroblast [2]; [3]", "result": 32, "unit": "%"}, {"measurement": "Population Healthy Nuclei (%)", "setting": "Fibroblast [2]; [3]", "result": 39, "unit": "%"}, {"measurement": "Population Hoechst High Intensity Objects (%)", "setting": "Fibroblast [2]; [3]", "result": 12, "unit": "%"}, {"measurement": "Population Membrane Permeable-Phenotype (%)", "setting": "Fibroblast [2]; [3]", "result": 14, "unit": "%"}, {"measurement": "Population Mitochondria Different-Phenotype (%)", "setting": "Fibroblast [2]; [3]", "result": 1, "unit": "%"}, {"measurement": "Population Mitotic Cells (%)", "setting": "Fibroblast [2]; [3]", "result": 36, "unit": "%"}, {"measurement": "Population Normal (%)", "setting": "Fibroblast [2]; [3]", "result": 87, "unit": "%"}, {"measurement": "Population Pyknosed Nuclei (%)", "setting": "Fibroblast [2]; [3]", "result": 28, "unit": "%"}, {"measurement": "Population Tubulin-Different-Phenotype (%)", "setting": "Fibroblast [2]; [3]", "result": 17, "unit": "%"}, {"measurement": "Total Cell Count", "setting": "Fibroblast [2]; [3]", "result": 199}, {"measurement": "Population Apoptotic (%)", "setting": "Fibroblast [2]; [4]", "result": 47, "unit": "%"}, {"measurement": "Population Fragmented Nuclei (%)", "setting": "Fibroblast [2]; [4]", "result": 10, "unit": "%"}, {"measurement": "Population Healthy Nuclei (%)", "setting": "Fibroblast [2]; [4]", "result": 63, "unit": "%"}, {"measurement": "Population Hoechst High Intensity Objects (%)", "setting": "Fibroblast [2]; [4]", "result": 5, "unit": "%"}, {"measurement": "Population Membrane Permeable-Phenotype (%)", "setting": "Fibroblast [2]; [4]", "result": 2, "unit": "%"}, {"measurement": "Population Mitochondria Different-Phenotype (%)", "setting": "Fibroblast [2]; [4]", "result": 7, "unit": "%"}, {"measurement": "Population Mitotic Cells (%)", "setting": "Fibroblast [2]; [4]", "result": 52, "unit": "%"}, {"measurement": "Population Normal (%)", "setting": "Fibroblast [2]; [4]", "result": 94, "unit": "%"}, {"measurement": "Population Pyknosed Nuclei (%)", "setting": "Fibroblast [2]; [4]", "result": 26, "unit": "%"}, {"measurement": "Population Tubulin-Different-Phenotype (%)", "setting": "Fibroblast [2]; [4]", "result": 0, "unit": "%"}, {"measurement": "Total Cell Count", "setting": "Fibroblast [2]; [4]", "result": 73}, {"measurement": "Population Apoptotic (%)", "setting": "Fibroblast [2]; [5]", "result": 70, "unit": "%"}, {"measurement": "Population Fragmented Nuclei (%)", "setting": "Fibroblast [2]; [5]", "result": 34, "unit": "%"}, {"measurement": "Population Healthy Nuclei (%)", "setting": "Fibroblast [2]; [5]", "result": 34, "unit": "%"}, {"measurement": "Population Hoechst High Intensity Objects (%)", "setting": "Fibroblast [2]; [5]", "result": 23, "unit": "%"}, {"measurement": "Population Membrane Permeable-Phenotype (%)", "setting": "Fibroblast [2]; [5]", "result": 33, "unit": "%"}, {"measurement": "Population Mitochondria Different-Phenotype (%)", "setting": "Fibroblast [2]; [5]", "result": 16, "unit": "%"}, {"measurement": "Population Mitotic Cells (%)", "setting": "Fibroblast [2]; [5]", "result": 29, "unit": "%"}, {"measurement": "Population Normal (%)", "setting": "Fibroblast [2]; [5]", "result": 76, "unit": "%"}, {"measurement": "Population Pyknosed Nuclei (%)", "setting": "Fibroblast [2]; [5]", "result": 30, "unit": "%"}, {"measurement": "Population Tubulin-Different-Phenotype (%)", "setting": "Fibroblast [2]; [5]", "result": 77, "unit": "%"}, {"measurement": "Total Cell Count", "setting": "Fibroblast [2]; [5]", "result": 135}, {"measurement": "Population Apoptotic (%)", "setting": "Fibroblast [2]; [6]", "result": 36, "unit": "%"}, {"measurement": "Population Fragmented Nuclei (%)", "setting": "Fibroblast [2]; [6]", "result": 18, "unit": "%"}, {"measurement": "Population Healthy Nuclei (%)", "setting": "Fibroblast [2]; [6]", "result": 39, "unit": "%"}, {"measurement": "Population Hoechst High Intensity Objects (%)", "setting": "Fibroblast [2]; [6]", "result": 5, "unit": "%"}, {"measurement": "Population Mitochondria Different-Phenotype (%)", "setting": "Fibroblast [2]; [6]", "result": 59, "unit": "%"}, {"measurement": "Population Mitotic Cells (%)", "setting": "Fibroblast [2]; [6]", "result": 63, "unit": "%"}, {"measurement": "Population Normal (%)", "setting": "Fibroblast [2]; [6]", "result": 94, "unit": "%"}, {"measurement": "Population Pyknosed Nuclei (%)", "setting": "Fibroblast [2]; [6]", "result": 41, "unit": "%"}, {"measurement": "Population Tubulin-Different-Phenotype (%)", "setting": "Fibroblast [2]; [6]", "result": 83, "unit": "%"}, {"measurement": "Total Cell Count", "setting": "Fibroblast [2]; [6]", "result": 69}, {"measurement": "Population Apoptotic (%)", "setting": "Fibroblast [2]; [7]", "result": 64, "unit": "%"}, {"measurement": "Population Fragmented Nuclei (%)", "setting": "Fibroblast [2]; [7]", "result": 30, "unit": "%"}, {"measurement": "Population Healthy Nuclei (%)", "setting": "Fibroblast [2]; [7]", "result": 46, "unit": "%"}, {"measurement": "Population Hoechst High Intensity Objects (%)", "setting": "Fibroblast [2]; [7]", "result": 14, "unit": "%"}, {"measurement": "Population Membrane Permeable-Phenotype (%)", "setting": "Fibroblast [2]; [7]", "result": 18, "unit": "%"}, {"measurement": "Population Mitochondria Different-Phenotype (%)", "setting": "Fibroblast [2]; [7]", "result": 5, "unit": "%"}, {"measurement": "Population Mitotic Cells (%)", "setting": "Fibroblast [2]; [7]", "result": 35, "unit": "%"}, {"measurement": "Population Normal (%)", "setting": "Fibroblast [2]; [7]", "result": 85, "unit": "%"}, {"measurement": "Population Pyknosed Nuclei (%)", "setting": "Fibroblast [2]; [7]", "result": 22, "unit": "%"}, {"measurement": "Population Tubulin-Different-Phenotype (%)", "setting": "Fibroblast [2]; [7]", "result": 30, "unit": "%"}, {"measurement": "Total Cell Count", "setting": "Fibroblast [2]; [7]", "result": 189}, {"measurement": "Population Apoptotic (%)", "setting": "Fibroblast [2]; [8]", "result": 75, "unit": "%"}, {"measurement": "Population Fragmented Nuclei (%)", "setting": "Fibroblast [2]; [8]", "result": 14, "unit": "%"}, {"measurement": "Population Healthy Nuclei (%)", "setting": "Fibroblast [2]; [8]", "result": 69, "unit": "%"}, {"measurement": "Population Hoechst High Intensity Objects (%)", "setting": "Fibroblast [2]; [8]", "result": 6, "unit": "%"}, {"measurement": "Population Membrane Permeable-Phenotype (%)", "setting": "Fibroblast [2]; [8]", "result": 3, "unit": "%"}, {"measurement": "Population Mitochondria Different-Phenotype (%)", "setting": "Fibroblast [2]; [8]", "result": 3, "unit": "%"}, {"measurement": "Population Mitotic Cells (%)", "setting": "Fibroblast [2]; [8]", "result": 25, "unit": "%"}, {"measurement": "Population Normal (%)", "setting": "Fibroblast [2]; [8]", "result": 93, "unit": "%"}, {"measurement": "Population Pyknosed Nuclei (%)", "setting": "Fibroblast [2]; [8]", "result": 16, "unit": "%"}, {"measurement": "Population Tubulin-Different-Phenotype (%)", "setting": "Fibroblast [2]; [8]", "result": 1, "unit": "%"}, {"measurement": "Total Cell Count", "setting": "Fibroblast [2]; [8]", "result": 73}]}]}
